In series [1] the test system is Rattus norvegicus. Description: Increase in liver weight in Wistar rat at 591 umol/kg/day administered through diet for 4 days. Format: ADME, organism-based. Particulars: in vivo, po, 96 h.
The test system of series [2] is Rattus norvegicus. Description: Increase in cholesterol level in Wistar rat liver at 591 umol/kg/day administered through diet for 4 days. Format: ADME, organism-based. Particulars: in vivo, po, 96 h.
The test system of series [3] is Rattus norvegicus. Description: Hypolipidemic activity in Wistar rat assessed as reduction in plasma cholesterol level at 591 umol/kg/day administered through diet for 4 days. Format: functional. The settings on record: 96 h. In short, it runs like this: (§1)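 Young male Wistar rats (initial weight 170-190 g), groups of six, fed compound mixed into Purina Lab Chow ad libitum for 4 or 10 days; daily dose calculated from food consumption and body weight. Bled by cardiac puncture; plasma cholesterol and triglycerides by automated procedures; percent reduction versus simultaneous untreated controls, Student's t test.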

Series [4] relates to Rattus norvegicus. Put plainly: Hypolipidemic activity in Wistar rat assessed as reduction in plasma triglyceride level at 591 umol/kg/day administered through diet for 4 days. Format: functional. Particulars: 96 h.
Series [5] deals with Rattus norvegicus. Put plainly: Increase in liver weight in Wistar rat at 496 umol/kg/day administered through diet for 4 days. Format: ADME, organism-based. Particulars: in vivo, po, 96 h.
Series [6] relates to Rattus norvegicus. Description: Hypolipidemic activity in Wistar rat assessed as reduction in plasma cholesterol level at 496 umol/kg/day administered through diet for 4 days. Format: functional. Particulars: 96 h. The gist of the method:
(§2)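 Young male Wistar rats, 170-190 g initial weight, groups of six, given compound mixed thoroughly into Purina Lab Chow ad libitum for 4 or 10 days as stated. Daily dose calculated from food consumption and body weight. Bled by cardiac puncture at end of treatment; plasma cholesterol measured by automated procedure. Expressed as percent reduction versus simultaneous untreated control group; Student's t test.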

Series [7] deals with Rattus norvegicus. Put plainly: Increase in cholesterol level in Wistar rat liver at 496 umol/kg/day administered through diet for 4 days. Format: ADME, organism-based. The settings on record: in vivo, po, 96 h.
Series [8] relates to Rattus norvegicus. Description: Increase in liver weight in Wistar rat at 460 umol/kg/day administered through diet for 10 days. Format: ADME, organism-based. The settings on record: in vivo, po, 240 h.
Series [9] deals with Rattus norvegicus. Description: Hypolipidemic activity in Wistar rat assessed as reduction in plasma triglyceride level at 460 umol/kg/day administered through diet for 10 days. Format: functional. The settings on record: 240 h.
For series [10], the system named is Rattus norvegicus. Description: Hypolipidemic activity in Wistar rat assessed as reduction in plasma triglyceride level at 496 umol/kg/day administered through diet for 4 days. Particulars: 96 h. Format: functional.
The test system of series [11] is Rattus norvegicus. Put plainly: Hypolipidemic activity in Wistar rat assessed as reduction in plasma cholesterol level at 460 umol/kg/day administered through diet for 10 days. Format: functional. Particulars: 240 h. In short, it runs like this:
as §2

Series [12] deals with Rattus norvegicus. Description: Increase in cholesterol level in Wistar rat liver at 460 umol/kg/day administered through diet for 10 days. Format: ADME, organism-based. Particulars: in vivo, po, 240 h.
In series [13] the test system is Rattus norvegicus. Put plainly: Increase in liver weight in Wistar rat at 415 umol/kg/day administered through diet for 4 days. Particulars: in vivo, po, 96 h. Format: ADME, organism-based. The gist of the method: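 Male Wistar rats (170-190 g initial), groups of six, dosed via diet ad libitum for 4 or 10 days, daily dose from food consumption. Liver wet weight measured, expressed as g/100 g final body weight, compared with untreated controls run simultaneously.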

Series [14] concerns Rattus norvegicus. Description: Hypolipidemic activity in Wistar rat assessed as reduction in plasma triglyceride level at 415 umol/kg/day administered through diet for 4 days. The settings on record: 96 h. Format: functional. In short, it runs like this:
as §1

In series [15] the test system is Rattus norvegicus. Description: Increase in cholesterol level in Wistar rat liver at 415 umol/kg/day administered through diet for 4 days. Format: ADME, organism-based. Particulars: in vivo, po, 96 h.
Series [16] has as its system Rattus norvegicus. Description: Hypolipidemic activity in Wistar rat assessed as reduction in plasma cholesterol level at 415 umol/kg/day administered through diet for 4 days. Format: functional. Particulars: 96 h. The gist of the method: (§3)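 Young male Wistar rats, 170-190 g at start, in groups of six, given compound mixed into Purina Lab Chow ad libitum for 4 or 10 days as stated. Daily dose was calculated from food consumption and body weight. Plasma was taken by cardiac puncture at the end and cholesterol measured by automated procedure. Results are % reduction versus a concurrent untreated control group, with Student's t test.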

For series [17], the system named is Rattus norvegicus. Put plainly: Hypolipidemic activity in Wistar rat assessed as reduction in plasma triglyceride level at 425 umol/kg/day administered through diet for 10 days. Format: functional. Particulars: 240 h.
Series [18] deals with Rattus norvegicus. Description: Hypolipidemic activity in Wistar rat assessed as reduction in plasma cholesterol level at 425 umol/kg/day administered through diet for 10 days. Format: functional. The settings on record: 240 h. In short, it runs like this:
as §2

Series [19] has as its system Rattus norvegicus. Put plainly: Increase in liver weight in Wistar rat at 425 umol/kg/day administered through diet for 10 days. Format: ADME, organism-based. The settings on record: in vivo, po, 240 h.
The subject of series [20] is Rattus norvegicus. Description: Increase in cholesterol level in Wistar rat liver at 425 umol/kg/day administered through diet for 10 days. Format: ADME, organism-based. Particulars: in vivo, po, 240 h.
The test system of series [21] is Rattus norvegicus. Description: Increase in cholesterol level in Wistar rat liver at 149 umol/kg/day administered through diet for 10 days. Format: ADME, organism-based. The settings on record: in vivo, po, 240 h.
Series [22] concerns Rattus norvegicus. Put plainly: Hypolipidemic activity in Wistar rat assessed as reduction in plasma cholesterol level at 149 umol/kg/day administered through diet for 10 days. Format: functional. Particulars: 240 h. The gist of the method:
as §3

The test system of series [23] is Rattus norvegicus. Put plainly: Hypolipidemic activity in Wistar rat assessed as reduction in plasma triglyceride level at 407 umol/kg/day administered through diet for 4 days. Format: functional. Particulars: 96 h.
The test system of series [24] is Rattus norvegicus. Put plainly: Hypolipidemic activity in Wistar rat assessed as reduction in plasma triglyceride level at 149 umol/kg/day administered through diet for 10 days. Format: functional. The settings on record: 240 h, read-out: INH. In short, it runs like this: (§4)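 Young male Wistar rats, 170-190 g initial weight, six per group, fed drug mixed thoroughly into Purina Lab Chow ad libitum for the stated days; daily dose calculated from food consumption and body weight. Bled by cardiac puncture at end; plasma cholesterol and triglycerides by automated procedures, expressed as percent reduction versus simultaneous untreated controls; Student's t test.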

For series [25], the system named is Rattus norvegicus. Description: Hypolipidemic activity in Wistar rat assessed as reduction in plasma triglyceride level at 275 umol/kg/day administered through diet for 10 days. Format: functional. Particulars: 240 h. The gist of the method:
as §4

Series [26] has as its system Rattus norvegicus. Put plainly: Increase in cholesterol level in Wistar rat liver at 511 umol/kg/day administered through diet for 10 days. Format: ADME, organism-based. Particulars: in vivo, po, 240 h.
For series [27], the system named is Rattus norvegicus. Description: Increase in liver weight in Wistar rat at 511 umol/kg/day administered through diet for 10 days. Particulars: in vivo, po, 240 h. Format: ADME, organism-based.
Series [28] concerns Rattus norvegicus. Put plainly: Increase in liver weight in Wistar rat at 275 umol/kg/day administered through diet for 10 days. Format: ADME, organism-based. The settings on record: in vivo, po, 240 h.
Series [29] deals with Rattus norvegicus. Description: Hypolipidemic activity in Wistar rat assessed as reduction in plasma triglyceride level at 511 umol/kg/day administered through diet for 10 days. Format: functional. Particulars: 240 h.
In series [30] the test system is Rattus norvegicus. Put plainly: Hypolipidemic activity in Wistar rat assessed as reduction in plasma cholesterol level at 275 umol/kg/day administered through diet for 10 days. Format: functional. The settings on record: 240 h. The gist of the method:
as §3

Series [31] has as its system Rattus norvegicus. Description: Hypolipidemic activity in Wistar rat assessed as reduction in plasma cholesterol level at 407 umol/kg/day administered through diet for 4 days. The settings on record: 96 h. Format: functional. The gist of the method:
as §3

Series [32] concerns Rattus norvegicus. Description: Hypolipidemic activity in Wistar rat assessed as reduction in plasma cholesterol level at 511 umol/kg/day administered through diet for 10 days. The settings on record: 240 h. Format: functional. The gist of the method: as §2
The subject of series [33] is Rattus norvegicus. Put plainly: Increase in cholesterol level in Wistar rat liver at 407 umol/kg/day administered through diet for 4 days. Format: ADME, organism-based. Particulars: in vivo, po, 96 h.
Series [34] deals with Rattus norvegicus. Put plainly: Increase in liver weight in Wistar rat at 407 umol/kg/day administered through diet for 4 days. Format: ADME, organism-based. Particulars: in vivo, po, 96 h.
For series [35], the system named is Rattus norvegicus. Put plainly: Increase in cholesterol level in Wistar rat liver at 275 umol/kg/day administered through diet for 10 days. Format: ADME, organism-based. The settings on record: in vivo, po, 240 h.
The subject of series [36] is Rattus norvegicus. Description: Increase in liver weight in Wistar rat at 149 umol/kg/day administered through diet for 10 days. Format: ADME, organism-based. Particulars: in vivo, po, 240 h.

Results on five compounds are retold here after ChEMBL document CHEMBL3272012, “5-(Tetradecyloxy)-2-furancarboxylic acid and related hypolipidemic fatty acid-like alkyloxyarylcarboxylic acids” (J Med Chem, 1977).

With `CCCCCCCCOc1ccc(C(=O)O)cc1`, the Activity with Rattus norvegicus [1] is listed as 0%; in the series on Rattus norvegicus [2], 12%. For the same compound, the inhibition in vivo at 591 µmol/kg with Rattus norvegicus [3] is 8%; with Rattus norvegicus [4], 35%.

As for `CCCCCCCCCCCCCOc1ccc(C(=O)OC)cc1`, the Activity in the series with Rattus norvegicus [5] is 20%; in the series on Rattus norvegicus [7], 9%; with Rattus norvegicus [8] it was 20%; with Rattus norvegicus [12], 6%. Further, the inhibition in vivo at 496 µmol/kg in the series with Rattus norvegicus [6] is 27%; in the series with Rattus norvegicus [10], 31%. Moreover, the values for the inhibition in vivo at 460 µmol/kg with Rattus norvegicus [9] and in the series on Rattus norvegicus [11] were 70% and 25%, respectively.

Turning to `CCCCCCCCCCCCCCCc1ccc(C(=O)O)cc1`, the results for the Activity with Rattus norvegicus [13] and in the series on Rattus norvegicus [15] were 4% and 13%, respectively. In addition, the figures for the inhibition in vivo at 415 µmol/kg in the series on Rattus norvegicus [14] and in the series on Rattus norvegicus [16] were 58% and 27%, respectively.

As to `CCCCCCCCCCCCCCCCCCCc1ccc(C(=O)O)cc1`, the inhibition in vivo at 425 µmol/kg with Rattus norvegicus [17] is 2%; in the series on Rattus norvegicus [18] it was 8%. Besides, the Activity in the series on Rattus norvegicus [19] amounted to 10%; in the series with Rattus norvegicus [20], 0%.

On to `CCCCCCCCCCCCCCOc1ccc(C(=O)O)cc1`, for which the Activity in the series with Rattus norvegicus [21] is given as 7%; in the series on Rattus norvegicus [26], 2%; in the series with Rattus norvegicus [27], 19%; in the series with Rattus norvegicus [28] it was 20%; in the series on Rattus norvegicus [33], 1%; in the series with Rattus norvegicus [34], 14%. For the same compound, the Activity amounted to 4% in the series on Rattus norvegicus [35] and 7% with Rattus norvegicus [36]. Besides, the inhibition in vivo at 149 µmol/kg in the series on Rattus norvegicus [22] stood at 16%; with Rattus norvegicus [24], 49%. The figures for the inhibition in vivo at 407 µmol/kg in the series on Rattus norvegicus [23] and in the series with Rattus norvegicus [31] were 39% and 31%, respectively. Besides, the figures for the inhibition in vivo at 275 µmol/kg with Rattus norvegicus [25] and with Rattus norvegicus [30] were 46% and 33%, respectively. For the same compound, the inhibition in vivo at 511 µmol/kg in the series on Rattus norvegicus [29] stood at 36%; in the series with Rattus norvegicus [32], 24%.
